# Measured values from PubChem BioAssay AID743238 (Broad Institute, 2013).
# The campaign covered roughly 360,000 compounds. About 200 (0.056%) were called active.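 How the source made its calls: active means mean normalized replicate activation at least 10% and every replicate at or above 10%; inconclusive means only one of the two criteria met; inactive means mean below 10% and not all replicates reach 10%.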 Shown is part of a subset that was picked to be rich in actives.
# Test: Xi reactivation inducers in mouse fibroblasts – imaging, XiGFP fibroblasts, GFP high-content imaging, set 2, primary screen (AID 743238);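 further: 0% = median of on-plate neutral control wells and 100% = ellipticine 6 µM median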
# Conditions: % GFP-positive cells imaging, 3 d, at 7.58 µM, stronger effect = higher value, cells co-treated with 5-aza-dC sensitizer, scaled so ellipticine positive control = 100%
# How it was run: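 Assay system – SV40-immortalized XiGFP fibroblast cells, line 68-5-11 · Buffer or medium – DMEM supplemented with 5-aza-dC as sensitizing agent · Dosing – one concentration, pinned · Benchmarks – positive control ellipticine, 6 µM final · Times – 3 days compound exposure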
row,Compound,activation
1,Cc1ccc(S(=O)(=O)N2C[C@H](O)COC[C@@H]3O[C@H](CC(=O)N[C@H]4CCN(Cc5ccccc5)C4)CC[C@H]32)cc1,0.108% (inactive)
2,O=C(NC(Cc1ccc(O)cc1)C(=O)O)/C(=C/c1ccccc1)NC(=O)c1ccccc1 (stereo not given),0.249% (inactive)
3,CCC(=O)N1CC2(CCN(Cc3ccc(Cl)cc3)CC2)c2c(n(C)c3cc(OC)ccc23)[C@@H]1CO,0.134% (inactive)
4,COc1cccc(S(=O)(=O)N[C@H]2C=C[C@@H](CC(=O)NCc3ccccc3)O[C@@H]2CO)c1,-0.504% (inactive)
5,COc1ccc2c3c(n(C)c2c1)[C@H](CO)N(C(C)=O)CC31CN(Cc2ccc(Cl)cc2)C1,-0.0005% (inactive)
6,CCCN1[C@H](CO)[C@H](c2ccc(C#CC3CCCCC3)cc2)[C@@H]1CNC(=O)C1CC1,0.049% (inactive)
7,COc1ccc(N2C(=O)C3CCCN3C2c2cc(OC)c(OC)cc2OC)cc1 (stereo not given),0% (inactive)
8,O=C(C[C@@H]1C=C[C@H](NC(=O)Nc2ccccc2F)[C@H](CO)O1)NCc1ccc(F)cc1,0.215% (inactive)
9,COc1ccccc1C(=O)N/C(=C/c1ccc2c(c1)OCO2)C(=O)Nc1cccc(C(=O)O)c1,0.184% (inactive)
10,O=C(Nc1cccc(C(=O)O)c1)/C(=C\c1ccccc1)NC(=O)c1ccc(Br)o1,97.3% (active)
11,CCNC(=O)C[C@@H]1C=C[C@@H](NC(=O)C2CCOCC2)[C@@H](CO)O1,0.276% (inactive)
12,O=C(NC1Cc2ccccc2C1)[C@H]1[C@H](CO)[C@H]2Cn3c(ccc(C4=CCCCC4)c3=O)[C@H]2N1CC1CC1,0.397% (inactive)
13,COc1ccc2c3c(n(C)c2c1)[C@@H](CO)N(C(C)=O)CC31CCN(Cc2ccc(Cl)cc2)CC1,0.225% (inactive)
14,C[C@H](CO)N1C[C@H](C)[C@H](CN(C)Cc2ccc(C(=O)Nc3ccccc3N)cc2)Oc2ccc(NC(=O)Nc3ccccc3)cc2CC1=O,0.0505% (inactive)
15,O=C(c1ccc(F)cc1)N1CC(=O)N2[C@@H](CO)[C@H](c3ccc(C4=CCCC4)cc3)[C@@H]2C1,0.604% (inactive)
16,COc1ccc2c3c(n(C)c2c1)[C@H](CO)N(Cc1ccccc1)CC31CCN(C)CC1,0.287% (inactive)
17,CCCC#Cc1ccc([C@H]2[C@H]3CN(C(=O)Nc4cc(F)ccc4F)CC(=O)N3[C@H]2CO)cc1,0.26% (inactive)
